Assay outcomes (PubChem BioAssay)
NS3 helicase inh: blocks Hepatitis C virus NS3 helicase unwinding. actives 0.56% (n = 290,000). NS3 helicase DNA unwinding, Cy5 molecular beacon fluorescence. AID 1800. inhibition, % at 10.9 µM;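 active = inhibition above the mean of all tested compounds plus 3 SD, set per campaign, cut at about 35% in these data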
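Assay system – hepatitis C virus NS3 helicase domain fragment enzyme · Buffer or medium – MOPS pH 6.5, MgCl2, DTT, Tween20, BSA · Reagent – Cy5/quencher beacon DNA duplex and ATP to start · Compound – single 10.9 µM dose · Timing – 1 h at 25 °C · Technique – Cy5 beacon fluorescence read at start and 1 h · Measure – % inhibition of unwinding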
DAGLB inh: diacylglycerol lipase beta (human) inhibition; inhibition, % at 5.17 µM; Q8NCG7; actives 0.059% (n = 340,000); HEK293T DAGLB membrane lysate, EnzChek fluorogenic substrate; in the data active = inhibition above about 34%
HCV core dimer: blocks dimerization of HCV core protein; TR-FRET GST/Flag-core106 dimerization, 1536-well; inhibition, % at 5 µM; actives 0.33% (n = 300,000); AID 1899;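 active = inhibition above the mean of all tested compounds plus 3 SD, set per screening campaign, cut at about 45% in these data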
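Assay system – GST-tagged and Flag-tagged HCV core protein residues 1-106 · Quantity – core106 proteins, GST 13.5 nM and Flag 17 nM · Benchmarks – unlabelled core106 and no-GST-core106 wells · Read-out basis – percent inhibition of core106 dimerization signal · Detection – time-resolved FRET, ex 340 nm, em 617 and 671 nm · Schedule – 4 h at 22.5 °C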
GPR7 antag: antagonists of human GPR7 (neuropeptides B/W receptor 1) | P48145 | GPR7-expressing cells, fluorescence antagonist assay | inhibition, % at 4.4 µM | actives 1.1% (n = 290,000) | AID 1861; in the data active = inhibition above about 16%, passing the limit was not always enough;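 note: cells stimulated with the agonist NPW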
GRK2 aptamer HTS: human GRK2 inhibition via aptamer displacement. actives 0.59% (n = 330,000). P25098. AID 488847. bead flow cytometry, FAM-aptamer displacement from GRK2. inhibition of aptamer binding, % at 10 µM;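 active = inhibition of aptamer binding above 40%, roughly 3 SD of noise, on plates passing a quality check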;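 note: median bead fluorescence of bound FAM aptamer so fluorescent compounds give negative values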
Target sequence (P25098 whole entry, looked up): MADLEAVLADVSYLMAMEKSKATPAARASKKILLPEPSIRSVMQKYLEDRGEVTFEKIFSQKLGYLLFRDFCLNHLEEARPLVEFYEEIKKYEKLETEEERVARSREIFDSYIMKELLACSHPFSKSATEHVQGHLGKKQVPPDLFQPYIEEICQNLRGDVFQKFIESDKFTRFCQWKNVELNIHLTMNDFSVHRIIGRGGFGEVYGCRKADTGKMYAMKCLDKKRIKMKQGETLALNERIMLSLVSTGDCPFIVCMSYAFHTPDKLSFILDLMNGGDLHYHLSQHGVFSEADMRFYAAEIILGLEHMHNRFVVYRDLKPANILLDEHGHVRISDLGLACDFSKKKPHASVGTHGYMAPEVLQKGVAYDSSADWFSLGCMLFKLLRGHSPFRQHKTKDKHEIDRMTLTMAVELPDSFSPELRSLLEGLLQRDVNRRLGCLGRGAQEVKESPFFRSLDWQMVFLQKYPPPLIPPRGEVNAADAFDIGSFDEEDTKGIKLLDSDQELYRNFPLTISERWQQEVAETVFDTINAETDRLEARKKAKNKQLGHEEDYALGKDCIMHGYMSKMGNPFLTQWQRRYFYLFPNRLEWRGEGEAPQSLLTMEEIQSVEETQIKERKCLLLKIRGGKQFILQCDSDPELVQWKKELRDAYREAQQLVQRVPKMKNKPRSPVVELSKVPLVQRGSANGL
FID counter: fluorescent intercalator displacement, NS3 helicase counter-screen. inhibition, % at 7.9 µM. DNA fluorescent intercalator displacement, fluorescence. actives 0.17% (n = 290,000); in the data active = inhibition above about 37%;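 note: higher means more ethidium bromide displaced from hairpin DNA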
Numbers stand for hits; – = inactive; · = no result given. Rows were chosen to be rich in hits. Some 2.2% of all compounds tested hit in one or more screens of this group.

SMILES	NS3 helicase inh	DAGLB inh	HCV core dimer	GPR7 antag	GRK2 aptamer HTS	FID counter
O=C(Nc1ccc(Br)cc1)N1CCCC(O)C1 (stereo unspecified)	–	–	–	–	56	–
O=[N+]([O-])c1ccc(N2CCN(CCO)CC2)cc1Sc1nc2ccccc2[nH]1	–	–	–	–	–	–
O=C(COc1ccc2ccccc2c1Br)N1CCCCC1	–	–	–	–	87	–
Cc1ccc(-c2cc(-c3ccc(F)cc3)c(C#N)c(N)n2)o1	–	–	–	–	–	–
COc1ccccc1/C=C1\SC(=S)N(CCC(=O)Nc2ccc(C(=O)O)c(O)c2)C1=O	–	–	–	–	–	38
CCOC(=O)c1cnc(-c2ccccc2)nc1Oc1ccc(Cl)c(Cl)c1	–	–	–	19	–	–
Cc1ccccc1OCC(O)Cn1c(=N)n(Cc2ccccc2)c2ccccc21 (stereo unspecified)	–	–	–	34.5	–	–
CC1CCC(C(C)C)C(OC(=O)Cn2c(-c3ccc(Br)cc3)[n+](C)c3ccccc32)C1 (stereo unspecified)	–	–	–	73.7	–	–
Cc1ccc(-c2[nH]ncc2CN2CCN(C(=O)c3cccs3)CC2)cc1C	–	–	–	–	–	–
CC(C)(C)NC(=S)N/N=C/c1cccnc1	–	–	–	–	–	–
CCN1CCN(c2ncnc3sc(C)c(-c4ccccc4)c23)CC1	–	–	–	–	–	–
COC(=O)c1ccc(S(=O)(=O)N2CCCCCC2)n1C	–	–	–	–	–	–
COCCCNC(=O)/C(C#N)=C/c1ccc(OCC(=O)O)c(OC)c1	–	–	–	–	44.0	–
Cc1cc(C(F)(F)F)nc(SCC(=O)Nc2ccccc2)n1	–	–	–	–	–	–
CC1(C)CC(=O)C2=C(C1)N(c1ccc(Cl)cc1)C(=O)C2(O)C(F)(F)F (stereo unspecified)	–	–	–	–	–	–
CC(C)c1ccc(/C=N/NC(=O)c2nnn(-c3nonc3N)c2CN(C)C2CCCCC2)cc1	–	–	–	–	–	–
CCOC(=O)CC(NC(=O)Cn1nnc(-c2ccccc2Cl)n1)c1ccc(OC)cc1 (stereo unspecified)	–	–	–	20	–	–
CCc1ccc(/C=N/NC(=O)c2cc(-c3ccccc3OC)nc3ccccc23)s1	–	–	56	–	–	–
COC(=O)c1ccccc1NC(=O)c1ccc2nccnc2c1	–	–	51	–	–	–
Cc1n[nH]c2ccc([N+](=O)[O-])cc2c1=O	·	–	·	·	·	·
Cc1ccc(S(=O)(=O)c2c(N)n(CCCN(C)C)c3nc4ccccc4nc23)cc1	–	–	–	–	–	–
Cn1ncc2c(NCc3cccc(C(F)(F)F)c3)c(C(=O)O)cnc21	–	·	–	–	55	–
O=C1CCC(=O)N1OCCCCOc1ccccc1	–	–	–	–	42	–
COc1ccccc1C(=O)NNC(=O)c1ccc2ccccc2c1O	·	–	·	·	·	·
C=CCn1c(SCC(C)=O)nc2scc(-c3ccc(C)o3)c2c1=O	–	–	–	–	–	–
SMILES	NS3 helicase inh	DAGLB inh	HCV core dimer	GPR7 antag	GRK2 aptamer HTS	FID counter
CC(=O)NCCc1nc2cc(NS(=O)(=O)c3ccccc3)ccc2n1C	–	–	–	–	–	–
C/C(=N\NC(N)=S)C1=CCC2C3CC[C@H]4CC(O)CC[C@]4(C)C3CC[C@]12C (stereo partly specified)	–	–	–	–	–	–
Cc1cc(CNC[C@H]2O[C@@H](n3cnc(C(N)=O)n3)[C@H](O)[C@@H]2O)c(C)n1-c1cccnc1	·	–	·	·	·	·
Cn1cnnc1SCc1ccc(-c2ccc(Br)cc2)o1	–	–	64	–	–	–
O=C(O)c1cc(O)c2c(c1)[C@@H]([C@H]1c3cc(C(=O)O)cc(O)c3C(=O)c3c(O[C@@H]4O[C@H](CO)[C@@H](O)[C@H](O)[C@H]4O)cccc31)c1cccc(OC3O[C@H](CO)[C@@H](O)[C@H](O)[C@H]3O)c1C2=O (stereo partly specified)	·	–	–	·	97	·
CCCCCN(C(=O)CCC(=O)OCc1ccccc1C(F)(F)F)c1c(N)n(CCCC)c(=O)[nH]c1=O	–	–	–	–	47	–
COCCN1C2=C(C(=O)CC(C)(C)C2)C(c2ccc(OC)c(OC)c2)C2=C1CC(C)(C)CC2=O	–	–	–	–	–	–
Cc1ccc(S(=O)(=O)c2cc3c(=O)n4ccccc4nc3n(Cc3ccco3)c2=N)cc1C	–	·	70	–	–	–
O=C(/C=C/c1cc[n+](CC(=O)c2ccc3cccc4c3c2CC4)cc1)c1ccc2cccc3c2c1CC3	–	–	–	–	94	–
CCN(CC)C(=O)CSc1nc2ccccc2c(=O)n1-c1cccc(OC)c1	–	–	–	–	–	–
CCN(Cc1ccccc1)c1c(C(=O)O)cnc2c1cnn2C	–	·	–	–	–	–
S=C(Nc1ccccc1)N1CCC(C2CCN(C(=S)Nc3ccccc3)CC2)CC1	–	·	–	19.3	–	–
CN(C)/C=N/N(C)c1ncccc1[N+](=O)[O-]	–	–	–	–	–	–
CCCC(=O)NCc1ccc2c(c1)cc(C)n2C	–	–	–	–	–	–
Cc1cc(-c2csc(NC(=O)c3ccc(=O)n(C)n3)n2)c(C)n1CC1CCCO1 (stereo unspecified)	–	–	53	–	–	–
COc1ccc(C(=O)N(c2ccc(OC)cc2)S(=O)(=O)c2cccs2)cc1	–	–	–	–	–	–
O=C(c1ccc(Cl)c(S(=O)(=O)N2CCCCCC2)c1)N1CCN(c2ccccn2)CC1	–	–	–	21	–	–
CCOC(=O)C1CCCN(C(=O)c2cnn3c(C(F)F)cc(-c4ccc(C)cc4)nc23)C1 (stereo unspecified)	–	–	–	19	–	–
Cc1cn(CC(=O)N2CCN(c3ccccn3)CC2)c(=O)[nH]c1=O	·	–	·	·	·	·
O=C(Nc1nc(-c2ccccc2)cs1)C1CCCN(S(=O)(=O)c2cccc([N+](=O)[O-])c2)C1 (stereo unspecified)	–	–	46	–	–	–
CCc1ccc(Nc2nnc(SCC(=O)c3c(N)n(C4CC4)c(=O)[nH]c3=O)s2)cc1	·	–	·	·	–	·
Nc1cccc2nc3ccccc3cc12	–	–	–	–	–	45
C[C@H](NC(=O)c1ncn2c1C(=O)NC[C@H]2C)C(=O)OC(C)(C)C	·	–	·	·	·	·
O=C(NC1CCCCCC1)c1cc(S(=O)(=O)N2CCCCC2)ccc1N1CCOCC1	–	–	–	–	–	–
